According to ChEMBL document CHEMBL4422612, “Small Molecule Inhibitor that Stabilizes the Autoinhibited Conformation of the Oncogenic Tyrosine Phosphatase SHP2” (J Med Chem, 2019):
Calls of active or inactive are those of the source. The calls are words filed in the database; no cut-off is given here.

Target: T1, Tyrosine-protein phosphatase non-receptor type 11 (Homo sapiens) (UniProt Q06124)
T1 sequence (whole entry): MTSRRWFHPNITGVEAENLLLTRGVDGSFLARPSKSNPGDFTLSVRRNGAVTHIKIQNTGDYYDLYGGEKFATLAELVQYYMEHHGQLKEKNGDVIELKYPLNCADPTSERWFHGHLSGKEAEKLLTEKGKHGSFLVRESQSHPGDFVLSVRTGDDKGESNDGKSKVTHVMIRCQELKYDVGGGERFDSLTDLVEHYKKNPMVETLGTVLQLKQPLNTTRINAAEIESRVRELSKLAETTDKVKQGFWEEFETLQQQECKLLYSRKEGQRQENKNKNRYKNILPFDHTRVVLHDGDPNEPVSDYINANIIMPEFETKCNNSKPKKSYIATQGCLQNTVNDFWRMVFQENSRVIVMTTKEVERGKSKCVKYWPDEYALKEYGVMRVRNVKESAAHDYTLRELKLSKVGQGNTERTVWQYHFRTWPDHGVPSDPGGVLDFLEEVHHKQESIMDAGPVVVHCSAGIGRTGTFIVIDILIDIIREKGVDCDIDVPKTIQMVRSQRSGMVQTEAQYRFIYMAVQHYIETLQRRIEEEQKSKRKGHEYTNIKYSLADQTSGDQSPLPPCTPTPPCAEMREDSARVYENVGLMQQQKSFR
Experiment: Inhibition of wild type recombinant human SHP2 at 50 uM using H-Glu-Phe-pTyr-Ala-Glu-Val-Gly-Arg-Ser-Pro-Pro-Asp-Pro-Ala-Lys as substrate preincubated for 30 mins followed by substrate addition and measured after 30 mins by Malachite Green-reagent based assay
Procedure, shortened: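 Full-length SHP2 or SHP1 (0.1 µg) preincubated with compound 30 min at room temperature in 25 mM Tris-HCl pH 7.4, 50 mM NaCl, 5 mM DTT, 2.5 mM EDTA. Phospho-peptide substrate added to 50 µM final; 30 min at 30 °C. Released phosphate read by Malachite Green at OD620. IC50 from six concentrations; three experiments.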

| inhibition | SMILES |
| --- | --- |
| Active | C=CCOc1cc(O)c(C(=O)/C=C/c2ccc(Cl)cc2Cl)cc1CN1CCCCC1 |
| Active | CCOc1cc(O)c(C(=O)/C=C/c2ccc(Cl)cc2Cl)cc1CN(CC)CC |
| Active | CCOc1cc(O)c(C(=O)/C=C/c2ccc(Cl)cc2Cl)cc1CN1C[C@@H](O)C[C@@H]1C(C)=O |
| Active | CCOc1cc(O)c(C(=O)/C=C/c2ccc(Cl)cc2Cl)cc1CN1CCC(O)CC1 |
| Active | CCOc1cc(O)c(C(=O)/C=C/c2ccc(Cl)cc2Cl)cc1CN1CCNCC1C (centres undefined) |
| Active | C=CCOc1cc(O)c(C(=O)/C=C/c2ccc(Cl)cc2Cl)cc1CN1CCC(O)CC1 |
| Active | CCOc1cc(O)c(C(=O)/C=C/c2ccc(Cl)cc2Cl)cc1CN1CCCCC1 |
| Active | CCOc1cc(O)c(C(=O)/C=C/c2ccc(Cl)cc2)cc1CN1CCCC1 |
| Active | CCOc1cc(O)c(C(=O)/C=C/c2ccc(OC)cc2)cc1CN1CCCCC1 |
